Reference: ChEMBL document CHEMBL4477162, “Galanthamine, Plicamine, and Secoplicamine Alkaloids from Zephyranthes candida and Their Anti-acetylcholinesterase and Anti-inflammatory Activities” (J Nat Prod, 2016)
Activity calls are given as the source filed them. The rule behind the calls is not given here.

Assays:
[1] = target: Acetylcholinesterase (Electrophorus electricus, UniProt O42275); assay: Inhibition of electric eel AChE using acetylthiocholine iodide as substrate measured every 13 secs by Ellman's method
Sequence of Acetylcholinesterase (O42275 whole entry): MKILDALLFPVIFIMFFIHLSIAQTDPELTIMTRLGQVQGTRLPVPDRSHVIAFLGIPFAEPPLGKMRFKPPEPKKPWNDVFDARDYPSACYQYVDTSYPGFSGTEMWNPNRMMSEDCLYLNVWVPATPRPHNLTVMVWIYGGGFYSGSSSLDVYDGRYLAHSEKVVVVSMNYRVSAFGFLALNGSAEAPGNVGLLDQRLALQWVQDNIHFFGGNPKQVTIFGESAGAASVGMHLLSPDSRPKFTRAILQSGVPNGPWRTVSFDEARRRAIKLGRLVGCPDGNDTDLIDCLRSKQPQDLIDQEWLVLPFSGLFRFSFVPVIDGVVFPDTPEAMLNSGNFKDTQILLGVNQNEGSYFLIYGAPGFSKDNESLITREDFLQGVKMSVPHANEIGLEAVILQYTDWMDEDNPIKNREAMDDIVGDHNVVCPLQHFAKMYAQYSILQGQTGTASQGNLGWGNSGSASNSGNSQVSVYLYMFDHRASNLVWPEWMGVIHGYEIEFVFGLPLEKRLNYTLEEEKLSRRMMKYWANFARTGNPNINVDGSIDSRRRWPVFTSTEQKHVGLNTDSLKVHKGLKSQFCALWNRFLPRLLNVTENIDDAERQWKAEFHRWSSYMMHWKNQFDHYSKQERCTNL

[2] = test system: RAW264.7; assay: Antiinflammatory activity in mouse RAW264.7 cells assessed as inhibition of LPS-induced NO production after 24 hrs by Griess assay; assay type: functional, cell-based; details: RAW264.7, 24 h
Method in brief: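 LPS-stimulated RAW 264.7 mouse macrophages; compound inhibition of NO production measured, with dexamethasone as positive control. The protocol follows a previously described method.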

[3] = test system: RAW264.7; assay: Cytotoxicity against mouse RAW264.7 cells at 200 uM; assay type: cell-based; details: raw264.7, 200 µM
[4] = test system: RAW264.7; assay: Antiinflammatory activity in mouse RAW264.7 cells assessed as inhibition of LPS-induced NO production at 200 uM after 24 hrs by Griess assay; assay type: functional, cell-based

SMILES | inhibition [4] | further results
CO[C@@H]1C=C[C@@]23c4cc5c(cc4CN(CCc4c[nH]c6ccccc46)[C@@H]2C(=O)N(C)[C@H]3C1)OCO5 | – | IC50 [1]: 111 µM; IC50 [2]: 18 µM; Activity [3]: Non-Toxic
CN1CC[C@@]23C=C[C@H](O)C[C@@H]2Oc2c(O)ccc(c23)C1 | inactive | –
CO[C@@H]1C=C[C@@]23c4cc5c(cc4CN(CCC(C)C)[C@@H]2C(=O)N(C)[C@H]3C1)OCO5 | inactive | –
COc1ccc2c3c1O[C@H]1C[C@@H](O)CC[C@@]31CCN(C)C2 | inactive | –
CO[C@@H]1C=C[C@@]23c4cc5c(cc4C[N+]([O-])(CCc4ccc(O)cc4)[C@@H]2C(=O)N(C)[C@H]3C1)OCO5 (stereo partly drawn) | – | IC50 [1]: 75.3 µM; IC50 [2]: 7.5 µM; Activity [3]: Non-Toxic
COc1ccc2c3c1O[C@H]1C[C@@H](O)C=C[C@@]31CCN(C)C2 | inactive | –
CC[C@H](C)CN1Cc2cc3c(cc2[C@@]24C=C[C@@H](OC)C[C@@H]2N(C)C(=O)[C@@H]14)OCO3 | inactive | –
CN1Cc2ccc(O)c3c2[C@@]2(C=C[C@H](O)C[C@@H]2O3)[C@@H](O)C1 | inactive | IC50 [1]: 169 µM
CO[C@@H]1C=C[C@@]23c4cc5c(cc4C=N[C@@H]2C(=O)N(C)[C@H]3C1)OCO5 | inactive | –
COc1ccc2c3c1O[C@H]1C[C@@H](O)C=C[C@@]31[C@@H](O)C[N+](C)([O-])C2 (stereo partly drawn) | inactive | –
COc1ccc2c3c1O[C@H]1C[C@@H](O)C=C[C@@]31[C@@H](O)CN(C)C2 | inactive | –
COc1ccc2c3c1O[C@H]1[C@@H](O)[C@@H](O)C=C[C@@]31[C@@H](O)CN(C)C2 | inactive | –
CO[C@@H]1C=C[C@@]23c4cc5c(cc4CN(CCc4ccccc4)[C@@H]2C(=O)N(C)[C@H]3C1)OCO5 | – | IC50 [2]: 10.2 µM; Activity [3]: Non-Toxic
CCCCCCN1Cc2cc3c(cc2[C@@]24C=C[C@@H](OC)C[C@@H]2N(C)C(=O)[C@@H]14)OCO3 | inactive | –
CO[C@@H]1C=C[C@@]23c4cc5c(cc4C[N+]([O-])(CCC(C)C)[C@@H]2C(=O)N(C)[C@H]3C1)OCO5 (stereo partly drawn) | inactive | IC50 [1]: 57.3 µM
CO[C@@H]1C=C[C@@]23c4cc5c(cc4CN(C)[C@@H]2C(=O)N(C)[C@H]3C1)OCO5 | inactive | –
CN1CC[C@@]23CC[C@H](O)C[C@@H]2Oc2c(O)ccc(c23)C1 | inactive | –
CO[C@@H]1C=C[C@@]2(C(=O)N(CCC(C)C)Cc3cc4c(cc32)OCO4)[C@@H](N(C)C=O)C1 | – | IC50 [2]: 23.6 µM; Activity [3]: Non-Toxic
CN1Cc2ccc(O)c3c2[C@@]2(CC[C@H](O)C[C@@H]2O3)[C@@H](O)C1 | inactive | –
COc1ccc2c3c1O[C@H]1C[C@@H](O)CC[C@@]31[C@@H](O)C[N+](C)([O-])C2 (stereo partly drawn) | inactive | –
CO[C@@H]1C=C[C@@]23c4cc5c(cc4CN(CCc4ccc(O)cc4)[C@@H]2C(=O)N(C)[C@H]3C1)OCO5 | inactive | –
CO[C@@H]1C=C[C@@]23c4cc5c(cc4CN(CCCC(=O)O)[C@@H]2C(=O)N(C)[C@H]3C1)OCO5 | – | IC50 [2]: 18.8 µM; Activity [3]: Non-Toxic
COc1ccc2c3c1O[C@H]1C[C@@H](O)CC[C@@]31[C@@H](O)CN(C)C2 | inactive | –
CO[C@@H]1C=C[C@@]2(C(=O)N(C)Cc3cc4c(cc32)OCO4)[C@@H](N(C)C=O)C1 | inactive | –
